Results: EPA's CvTdb concentration-time database

Legend:
[1] = tested on: Rat; assay: concentration in plasma after dosing; details: dosed: Isoeugenol, 70 mg/kg, oral, Male, F344/N
[2] = tested on: Rat; assay: concentration in plasma after dosing; details: dosed: Isoeugenol, 17 mg/kg, oral, Female, F344/N
[3] = tested on: Rat; assay: concentration in plasma after dosing; details: dosed: Isoeugenol, 17 mg/kg, oral, Female, F344/N; remark: listed apart in the source
[4] = tested on: Rat; assay: concentration in plasma after dosing; details: 20 min; dosed: Isoeugenol; 17 mg/kg; oral; Male; F344/N
[5] = tested on: Rat; assay: concentration in plasma after dosing; details: dosed: Isoeugenol, 70 mg/kg, oral, Male, F344/N; remark: listed apart in the source
[6] = tested on: Rat; assay: concentration in plasma after dosing; details: 2 min; dosed: Isoeugenol; 17 mg/kg; oral; Male; F344/N
[7] = tested on: Rat; assay: concentration in plasma after dosing; details: dosed: Isoeugenol, 17 mg/kg, oral, Female, F344/N; remark: listed apart in the source
[8] = tested on: Rat; assay: concentration in plasma after dosing; details: dosed: Isoeugenol, 70 mg/kg, oral, Male, F344/N; remark: listed apart in the source
[9] = tested on: Rat; assay: concentration in plasma after dosing; details: dosed: Isoeugenol, 17 mg/kg, oral, Female, F344/N; remark: listed apart in the source
[10] = tested on: Rat; assay: concentration in plasma after dosing; details: 20 min; dosed: Isoeugenol; 17 mg/kg; oral; Male; F344/N; remark: listed apart in the source
[11] = tested on: Rat; assay: concentration in plasma after dosing; details: dosed: Isoeugenol, 17 mg/kg, oral, Female, F344/N; remark: listed apart in the source
[12] = tested on: Rat; assay: concentration in plasma after dosing; details: dosed: Isoeugenol, 70 mg/kg, oral, Male, F344/N; remark: listed apart in the source
[13] = tested on: Rat; assay: concentration in plasma after dosing; details: dosed: Isoeugenol, 70 mg/kg, oral, Male, F344/N; remark: listed apart in the source
[14] = tested on: Rat; assay: concentration in plasma after dosing; details: dosed: Isoeugenol, 17 mg/kg, oral, Female, F344/N; remark: listed apart in the source
[15] = tested on: Rat; assay: concentration in plasma after dosing; details: dosed: Tetralin, 20 mg/kg, iv, Female, Harlan Sprague Dawley
[16] = tested on: Rat; assay: concentration in plasma after dosing; details: dosed: Tetralin, 2 mg/kg, iv, Male, F344
[17] = tested on: Rat; assay: concentration in plasma after dosing; details: 1 h; dosed: Tetralin; 2 mg/kg; iv; Male; Harlan Sprague Dawley
[18] = tested on: Rat; assay: concentration in plasma after dosing; details: dosed: Tetralin, 2 mg/kg, iv, Male, F344; remark: listed apart in the source
[19] = tested on: Rat; assay: concentration in plasma after dosing; details: dosed: Tetralin, 2 mg/kg, iv, Male, Harlan Sprague Dawley
[20] = tested on: Rat; assay: concentration in plasma after dosing; details: 2 h; dosed: Tetralin; 2 mg/kg; iv; Male; F344
[21] = tested on: Rat; assay: concentration in plasma after dosing; details: 2 h; dosed: Tetralin; 2 mg/kg; iv; Male; F344; remark: listed apart in the source
[22] = tested on: Rat; assay: concentration in plasma after dosing; details: dosed: Tetralin, 20 mg/kg, iv, Female, Harlan Sprague Dawley; remark: listed apart in the source
[23] = tested on: Rat; assay: concentration in plasma after dosing; details: dosed: Tetralin, 2 mg/kg, iv, Male, F344; remark: listed apart in the source
[24] = tested on: Rat; assay: concentration in plasma after dosing; details: dosed: Tetralin, 20 mg/kg, iv, Female, Harlan Sprague Dawley; remark: listed apart in the source
[25] = tested on: Rat; assay: concentration in plasma after dosing; details: 2 h; dosed: Tetralin; 2 mg/kg; iv; Male; Harlan Sprague Dawley
[26] = tested on: Rat; assay: concentration in plasma after dosing; details: 2 h; dosed: Tetralin; 20 mg/kg; iv; Female; Harlan Sprague Dawley
[27] = tested on: Rat; assay: concentration in plasma after dosing; details: dosed: Tetralin, 2 mg/kg, iv, Male, Harlan Sprague Dawley; remark: listed apart in the source
[28] = tested on: Rat; assay: concentration in plasma after dosing; details: dosed: Tetralin, 2 mg/kg, iv, Male, F344; remark: listed apart in the source
[29] = tested on: Rat; assay: concentration in plasma after dosing; details: dosed: Tetralin, 2 mg/kg, iv, Male, F344; remark: listed apart in the source
[30] = tested on: human; assay: concentration in blood after dosing; details: dosed: styrene, 80 ppm, inhalation, duration: 6 hr
Summary of the method: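 A PubMed search, classifier screening and manual review identified published in vivo toxicokinetic studies, which together with two structured collections supplied concentration-versus-time and amount-versus-time points. Points were mostly digitised from plot screenshots with WebPlotDigitizer, otherwise copied from tables. Dose, route, subject details and medium were hand-curated from each paper, and sampling and analytical methods are those of the sources, often unreported.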

[31] = tested on: rat; assay: concentration in blood after dosing; details: dosed: styrene, 3000 ppm, dermal, duration: 4 hr, male, F344
[32] = tested on: rat; assay: concentration in blood after dosing; details: dosed: styrene, 3000 ppm, dermal, duration: 4 hr, male, F344; remark: listed apart in the source

C/C=C/c1ccc(O)c(OC)c1 [Isoeugenol]
Details | concentration in plasma [ng/mL]
[1], 4 h | 339
[1], 20 min | 557
[2], 0.75 h | 40.3
[2], 6 h | 74.4
[3], 1 h | 22.7
[3], 3 h | 29.5
[5], 2 h | 68.4
[5], 2 min | 711
[7], 1.5 h | 52.9
[7], 5 min | 355
[8], 6 h | 240
[8], 20 min | 1840
[9], 0.5 h | 243
[9], 8 h | 18
[11], 2 h | 23.2
[11], 2 min | 69.1
[12], 1.5 h | 209
[12], 5 min | 526
[13], 5 h | 106
[13], 5 min | 1020
[14], 0.75 h | 52.2
[14], 3 h | 16.3

Details | concentration in plasma [ng/mL]
[4] | 105
[6] | 35.6
[10] | 132

c1ccc2c(c1)CCCC2 [Tetralin]
Details | concentration in plasma [µg/g]
[15], 0.505 h | 5.59
[15], 8 h | 0.077
[16], 4 h | 0.00972
[16], 308 s | 1.77
[18], 0.09 h | 1.33
[18], 4 h | 0.0088
[19], 0.2533 h | 0.362
[19], 6 h | 0.00512
[22], 0.25 h | 11.4
[22], 6 h | 0.104
[23], 1 h | 0.066
[23], 24 h | 0.00085
[24], 0.75 h | 2.33
[24], 12 h | 0.0285
[27], 0.75 h | 0.0729
[27], 12 h | 0.00211
[28], 0.75 h | 0.134
[28], 12 h | 0.00182
[29], 0.25 h | 0.386
[29], 6 h | 0.0061

Details | concentration in plasma [µg/g]
[17] | 0.0313
[20] | 0.0271
[21] | 0.0337
[25] | 0.0164
[26] | 0.52

C=Cc1ccccc1 [styrene]
Details | concentration in blood [ng/mL]
[30], 0.7751 h | 429
[30], 2.296 h | 742
[30], 4.093 h | 759
[30], 5.217 h | 777
[30], 6.069 h | 904
[30], 6.347 h | 484
[30], 7.03 h | 241
[30], 7.933 h | 178
[30], 10.01 h | 92.2
[30], 11.99 h | 61.1
[30], 14.2 h | 52.4
[30], 18.16 h | 34.7
[30], 23.1 h | 26.7
[30], 29.98 h | 18.5
[30], 46.98 h | 10.1
[31], 0.5 h | 1870
[31], 1 h | 2430
[31], 2 h | 5540
[31], 3 h | 6070
[31], 4 h | 7900
[32], 0.5 h | 7760
[32], 1 h | 7040
[32], 2 h | 11500
[32], 3 h | 7240
[32], 4 h | 13000
